The bioavailability is the share of a dose that reaches the circulation, judged against a reference dose that is usually intravenous. Read a low bioavailability as little systemic uptake. Usually AUC stands for the area under the concentration-time curve, a measure of exposure. Read a high AUC as more exposure. As usually defined, the EC50 is the concentration giving half of the maximal effect. As a reminder, the IC50 is the midpoint of a concentration-inhibition curve.

Molecules are shown by their SMILES. The source made the active and inactive calls. The rule behind the calls is not given here.

Experimental findings from ChEMBL document CHEMBL4049421, “Design, Synthesis, and Pharmacological Characterization of N-(4-(2 (6,7-Dimethoxy-3,4-dihydroisoquinolin-2(1H)yl)ethyl)phenyl)quinazolin-4-amine Derivatives: Novel Inhibitors Reversing P-Glycoprotein-Mediated Multidrug Resistance” (J Med Chem, 2017) are described below.

A short description of data set [1]: Inhibition of CYP3A4 in rat liver microsomes assessed as decrease in 6beta-OH testosterone levels at 40 uM using testosterone as substrate by HPLC analysis. In kind it is ADME. The gist of the method: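 Rat liver microsomes, prepared by differential centrifugation, were incubated with testosterone in the absence or presence of compound at 2.5, 5.0, 10.0, 20.0 and 40.0 μM. The 6β-OH testosterone product was quantified by C18 reverse-phase gradient HPLC at 254 nm. Ketoconazole served as positive control. n = 3.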
(Liver microsomes are a subcellular fraction often used to study metabolism.)

Data set [2] is described as follows: Oral bioavailability in Sprague-Dawley rat plasma at 10 mg/kg measured after 24 hrs by LC-MS/MS analysis. In kind it is ADME, organism-based. The gist of the method:
(§1)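 Male Sprague-Dawley rats, n = 3 per group, given drug in Tween-80/ethanol/saline (5:10:85, v/v) at 10 mg/kg p.o. or 5 mg/kg i.v. Retro-orbital blood was taken at 5 min to 24 h, and plasma separated at 900g. Samples were spiked with internal standard, methanol-precipitated and quantified by LC-MS/MS. F = (AUCpo/AUCiv)×(dose iv/dose po)×100%.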

For data set [3], the system named is Rattus norvegicus. Briefly: AUC(0 to infinity) in Sprague-Dawley rat plasma at 5 mg/kg, iv measured after 24 hrs by LC-MS/MS analysis. The class given is ADME, organism-based. Set-up: dose 5 mg/kg, time infinity, route intravenous. The following applies: in vivo. The essentials:
as §1

Data set [4] is filed under the species Homo sapiens. Kind of data set: Inhibition of P-gp in human K562/A02 cells assessed as potentiation of daunorubicin-induced cytotoxicity at 1.0 uM after 48 hrs by MTT assay. In kind it is cell-based. The gist of the method:
(§2)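 K562/A02 cells were exposed for 48 h to DNR, PTX, VLB or CTX at 0, 0.313–20 μM, with or without modulator at 1.0 μM. Viability was measured by MTT at 490 nm, mean ± SD of three independent tests.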
In general terms: Formazan colour is commonly taken as a measure of viable cells.

The species entered for data set [5] is Homo sapiens. Kind of data set: Inhibition of P-gp mediated efflux in human K562/A02 cells assessed as intracellular Rh123 accumulation at 1.0 uM measure up to 90 mins by flow cytometric analysis. The class given is cell-based. The gist of the method: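 K562/A02 cells were loaded with 5 μM Rh123 for 90 min at 37 °C and washed three times. They were then incubated with or without modulator at 37 °C for 5, 10, 25, 30, 60 and 90 min. Retained Rh123 MFI per 10000 cells was measured by flow cytometry. 0.1% DMSO negative control, n = 3.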
In general terms: In flow cytometry, cells or beads pass a laser one at a time.

A short description of data set [6]: Inhibition of P-gp in human K562/A02 cells assessed as potentiation of doxorubicin-induced cytotoxicity by measuring fold reduction in doxorubicin IC50 after 48 hrs by MTT assay relative to doxorubicin alone. The class given is cell-based. The following applies: K562/A02, 48 h. The gist of the method: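 K562/A02 cells (1×10^4 cells per well) were exposed to a DOX concentration series, alone or with modulator at 1.0 μM, for 48 h. Viability was read by MTT at 490 nm. Reversal fold = DOX IC50 without inhibitor / DOX IC50 with inhibitor, mean ± SD of three tests.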

The species entered for data set [7] is Homo sapiens. Kind of data set: Inhibition of P-gp in human K562/A02 cells assessed as potentiation of doxorubicin-induced cytotoxicity at 1 uM preincubated for 24 hrs followed by compound washout for 24 hrs and subsequent doxorubicin addition measured after 48 hrs by MTT assay. In kind it is cell-based. The gist of the method: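 K562/A02 cells (1×10^4 cells per well) were preincubated 24 h with modulator (1.0 μM or 5.0 μM) or PBS. Cells were washed 0 or 3 times with medium and held for 0, 6, 12 or 24 h. A DOX concentration series was then added for 48 h, and viability was read by MTT. Triplicate determinations.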

The subject of data set [8] is Rattus norvegicus. Briefly: Effect on plasma clearance of doxorubicin in Sprague-Dawley rat at 5 mg/kg, iv co-administered with doxorubicin measured after 8 hrs by LC-MS/MS analysis. In kind it is ADME, organism-based. The following applies: in vivo. The gist of the method:
(§3)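 Male SD rats received DOX 10 mg/kg i.v. alone or with modulator 5 mg/kg i.v. Orbital blood was taken at 5 min to 8 h. Plasma DOX was measured by LC-MS/MS with DNR (0.5 μg/mL) as internal standard. Mean ± SD, n = 3.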

In data set [9] the test system is Rattus norvegicus. Kind of data set: Effect on plasma concentration of doxorubicin in Sprague-Dawley rat at 5 mg/kg, iv co-administered with doxorubicin measured after 8 hrs by LC-MS/MS analysis. The class given is ADME, organism-based. To be noted: in vivo. The essentials: as §3
Data set [10] is described as follows: Bioavailability in Sprague-Dawley rat plasma at 5 mg/kg, iv measured after 24 hrs by LC-MS/MS analysis. The class given is ADME, organism-based. The gist of the method:
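Bioavailability was calculated as (AUCpo/AUCiv)×(dose iv/dose po)×100% from male SD rats (n = 3) dosed 5 mg/kg i.v. or 10 mg/kg p.o. in Tween-80/ethanol/saline (5:10:85). Plasma sampled 5 min–24 h was analysed by LC-MS/MS.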

Data set [11] has as its system K562/A02. Briefly: Cytotoxicity against human K562/A02 cells assessed as suppression of cell viability after 48 hrs by MTT assay. In kind it is cell-based. To be noted: K562/A02, 48 h. The gist of the method:
(§4)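 MTT assay on HUVEC, K562 or K562/A02 cells seeded at 1×10^4 cells per well, using serial compound concentrations. Formazan was dissolved in DMSO and read at 490 nm. IC50 was obtained from log dose–response curves, mean ± SD of three independent tests.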

In a further data set the test system is HUVEC. Kind of data set: Cytotoxicity against HUVEC assessed as reduction in cell viability after 48 hrs by MTT assay. In kind it is cell-based. The following applies: Homo sapiens. The gist of the method:
as §4

For data set [12], the system named is K562/A02. Kind of data set: Effect on ABCB1 expression in human K562/A02 cells at 0.1 uM to 2.0 uM after 72 hrs by Western blot analysis. In kind it is functional, cell-based. The gist of the method: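 K562/A02 cells were treated 72 h with compound at 0.1, 0.5 or 2.0 μM and lysed in RIPA/PMSF. Lysate (100 μg) was run on gradient SDS-PAGE and probed with anti-ABCB1, with β-tubulin loading control and ECL detection. Expression is given as the ABCB1/β-tubulin band-intensity ratio.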

The species named for data set [13] is Homo sapiens. Kind of data set: Inhibition of P-gp in human K562/A02 cells assessed as potentiation of vinblastine-induced cytotoxicity at 1.0 uM after 48 hrs by MTT assay. In kind it is cell-based. The essentials:
as §2

Take `COc1cc2c(cc1OC)CN(CCc1ccc(Nc3nc(-c4ccncc4)nc4ccccc34)cc1)CC2`: in data set [1], the “inhibition (INH)” value is on record as “Not Active”. The bioavailability in data set [2] and in data set [10] was 95.3% throughout. This compound also came in with an AUC with Rattus norvegicus [3] of 1750 ng·h/mL. In addition, the inhibition result in the data set filed under Homo sapiens [4], in the data set listed under Homo sapiens [5], in the data set filed under Homo sapiens [7] and in the data set listed under Homo sapiens [13] was “Active” each time. In addition, the EC50 in data set [6] came to 0.0579 µM. Besides, the Activity entry in the data set with Rattus norvegicus [8] and in the data set on Rattus norvegicus [9] was “Non-Toxic” throughout. Further, the IC50 in the data set with K562/A02 [11] was 12.8 µM; in the data set on HUVEC, 73.6 µM. Besides, the result in the data set with K562/A02 [12] was inactive.
